Data on 35 compounds can be found in ChEMBL document CHEMBL4130477, “Metabolites from the Plant Endophytic Fungus Aspergillus sp. CPCC 400735 and Their Anti-HIV Activities” (J Nat Prod, 2017).

For data set [1], the system named is Human immunodeficiency virus 1. The experiment in a line: Antiviral activity against VSV-G pseudotyped HIV1 infected in human SupT1 cells after 48 hrs by luciferase reporter gene assay. The format is functional, organism-based. The settings on record: Human immunodeficiency virus 1, SUP-T1, 48 h. The method in brief:
(§1)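 VSV-G pseudotyped HIV-1 (pNL-Luc-E plus pHIT/G) was made by […] (2 × 105), harvested at 48 h through a 0.45 μm filter, and quantified by p24 ELISA. […] Compounds were screened at 100 μM; IC50 was determined for those above 60% inhibition.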
On the technique in general: Reporter assays use an easily measured gene product as a stand-in for the process of interest.

The nature of data set [2]: Cytotoxicity against human SupT1 cells assessed as decrease in cell viability after 48 hrs by CCK-8 assay. Format: cell-based, SUP-T1.
Data set [3] deals with Human immunodeficiency virus 1. Kind of data set: Antiviral activity against VSV-G pseudotyped HIV1 infected in human SupT1 cells at 100 uM after 48 hrs by luciferase reporter gene assay relative to control. Conditions: for inhibition at 100 µM: Human immunodeficiency virus 1, SUP-T1, 48 h. The format is functional. In a few lines: as §1

Calls of active or inactive are those of the source. No cut-off for these calls is given here.

By IC50 is commonly meant the concentration that inhibits the measured activity by half. A high value points to weaker potency. One may read the CC50 as the concentration that lowers cell viability or growth by half. For orientation: inhibition means the change of the read-out against control, counted positive when it falls. Regarding `COC(=O)[C@@]1(Cc2ccc3c(c2)C[C@H](O)C(C)(C)O3)OC(=O)C(OC)=C1c1ccc(O)cc1`, the IC50 in data set [1] was found to be 48 µM. In addition, the CC50 at 48 h in data set [2] turned out to be 93 µM. This compound had an inhibition at 100 µM in data set [3] of 84.8%.

`COc1cc(/C=C2\OC(=O)C(c3ccc(O)cc3)=C2O)cc(OC)c1O`: in data set [1], the IC50 stood at 43.7 µM. In data set [2], the CC50 at 48 h is above 100 µM. The inhibition at 100 µM in data set [3] amounted to 52.3%.

With `COC(=O)c1cc(O)cc(OC)c1C(=O)c1c(O)cc(C)cc1O` [SULOCHRIN], in data set [3], at 100 µM the inhibition was 53.8%.

`Cc1c(O)c(O)c2c(c1C=O)[C@@H]1O[C@H](O2)c2c(C)c(O)c(O)c(O)c2C1=O` returned a half-inhibitory concentration (IC50) in data set [1] of 6.6 µM. Moreover, in data set [2], the CC50 at 48 h was above 100 µM. This compound also gave an inhibition at 100 µM in data set [3] of 99.9%.

In data set [3], `C[C@H]1/C=C/OC(=O)O[C@@]23C(=O)N[C@@H](Cc4ccccc4)[C@@H]2[C@H](C)[C@@]2(C)OC2[C@@H]3/C=C/C[C@H](C)C1=O` (stereo partly drawn) came in with an inhibition at 100 µM of 54.3%.

Turning to `C=C1[C@@H](C)[C@H]2[C@H](Cc3ccccc3)NC(=O)[C@]23OC(=O)/C=C/[C@H](C)[C@H](O)[C@@H](C)C/C=C/[C@H]3[C@@H]1O`, the IC50 in data set [1] was found to be 25.8 µM. In data set [2], the CC50 at 48 h turned out to be 95.1 µM. At 100 µM the inhibition in data set [3] was 100%.

In data set [1], `O=C1O/C(=C\c2ccc(O)c(O)c2)C(O)=C1c1ccc(O)cc1` gave a half-maximal inhibitory concentration (IC50) of 40 µM. Moreover, the CC50 at 48 h in data set [2] was above 100 µM. The compound also had an inhibition at 100 µM in data set [3] of 72.3%.

Regarding `COC(=O)c1cc(O)cc(OC)c1C(=O)c1c(O)c(Cl)c(C)c(Cl)c1O` [DIHYDROGEODIN], in data set [1], the IC50 was 56.3 µM. For the same compound, the CC50 at 48 h in data set [2] was above 100 µM. Besides, testing at 100 µM in data set [3] gave an inhibition of 91.1%.

In turn, `CC1=C(C)[C@H]2[C@H](Cc3ccccc3)NC(=O)[C@]23OC(=O)/C=C/[C@@](C)(O)C[C@@H](C)C/C=C/[C@H]3[C@@H]1O` [CYTOCHALASIN Z9] had an IC50 in data set [1] of 14.4 µM. The CC50 at 48 h in data set [2] was above 100 µM. Further, the inhibition at 100 µM in data set [3] was 98.7%.

As to `CC1=C(C)[C@H]2[C@H](Cc3ccccc3)NC(=O)[C@@]2(O)[C@@H](/C=C/C[C@H](C)C(=O)[C@H](C)O)[C@@H]1O` [CYTOCHALASIN Z13], testing at 100 µM in data set [3] gave an inhibition of 44.9%.

For `COC(=O)[C@@]1(Cc2ccc(O)c(C[C@@H](O)C(C)(C)O)c2)OC(=O)C(OC)=C1c1ccc(O)cc1`, in data set [1], the IC50 was 82.3 µM. Also, the CC50 at 48 h in data set [2] worked out at 94.3 µM. The compound also had an inhibition at 100 µM in data set [3] of 64.3%.

`C/C(=C\CC/C(C)=C/C[C@]1(O)C(=O)c2c(O)cc(C)c3c(O)c(C)c(O)c(c23)C1=O)CC/C=C(\CO)CC[C@@H](O)C(C)(C)O` came in with an IC50 in data set [1] of 22.1 µM. Also, in data set [2], the CC50 at 48 h is above 100 µM. In data set [3], this compound came in with an inhibition at 100 µM of 98.6%.

On to `COc1cc(/C=C2\OC(=O)C(c3ccc(O)cc3)=C2O)ccc1O`, for which the inhibition entry in data set [3] was “inactive”.

As to `CC(C)=CCC/C(=C/CC/C(C)=C/CC/C(C)=C/C[C@]1(O)C(=O)c2c(O)cc(C)c3c(O)c(C)c(O)c(c23)C1=O)CO`, the IC50 in data set [1] worked out at 4.5 µM. Besides, in data set [2], the CC50 at 48 h was above 100 µM. Further, in data set [3], the inhibition at 100 µM was 100%.

In data set [1], `COC(=O)[C@@]1(Cc2ccc(O)c(C[C@H](O)C(C)(C)O)c2)OC(=O)C(OC)=C1c1ccc(O)cc1` displayed an IC50 of 67.2 µM. Also, the CC50 at 48 h in data set [2] is above 100 µM. The inhibition at 100 µM in data set [3] was 73.4%.

Compound `COc1cc(O)cc(C(=O)O)c1Oc1cc(C)cc(O)c1C(=O)O` had an inhibition at 100 µM in data set [3] of 25.5%.

`Nc1ccn([C@@H]2CS[C@H](CO)O2)c(=O)n1` [LAMIVUDINE] showed an IC50 in data set [1] of 0.1 µM.

In turn, `C/C(=C\CC/C(C)=C/C[C@]1(O)C(=O)c2c(O)cc(C)c3c(O)c(C)c(O)c(c23)C1=O)CC/C=C(/CC[C@@H](O)C(C)(C)O)C(=O)O` showed an inhibition at 100 µM in data set [3] of 48.1%.

In turn, `C/C(=C\CC/C(C)=C/C[C@]1(O)C(=O)c2c(O)cc(C)c3c(O)c(C)c(O)c(c23)C1=O)CC/C=C(\CC[C@@H](O)C(C)(C)O)C(=O)O` had an IC50 in data set [1] of 32.6 µM. For the same compound, the CC50 at 48 h in data set [2] was 78.6 µM. This compound displayed an inhibition at 100 µM in data set [3] of 96.8%.

In data set [1], `O=C1O[C@H](Cc2ccc(O)cc2)C(c2ccc(O)cc2)=C1O` showed an IC50 of 54.2 µM. Also, in data set [2], the CC50 at 48 h was above 100 µM. In addition, the inhibition at 100 µM in data set [3] turned out to be 62.2%.

Take `O=C1O/C(=C\c2ccc(O)cc2)C(O)=C1c1ccc(O)c(O)c1`: in data set [1], the IC50 is 72.4 µM. The CC50 at 48 h in data set [2] is above 100 µM. 100 µM produced 74.8% inhibition in data set [3].

For the compound `COC(=O)c1cc(O)cc(OC)c1Oc1c(Cl)c(C)c(Cl)c(O)c1C(=O)O`, in data set [3], the inhibition entry is “inactive”.

In the case of `COC1=C(c2ccc(O)cc2)[C@@H](Cc2ccc(O)cc2)OC1=O`, the IC50 in data set [1] was 68.7 µM. In data set [2], the 50% cytotoxic concentration (CC50) at 48 h amounted to 96.5 µM. In data set [3], this compound displayed an inhibition at 100 µM of 72.8%.

In data set [1], `C/C1=C\CC(=O)O[C@@]23C(=O)N[C@@H](Cc4ccccc4)[C@@H]2[C@H](C)[C@@]2(C)O[C@H]2[C@@H]3/C=C/C[C@H](C)C1=O` gave an IC50 of 41.6 µM. Further, the 50% cytotoxic concentration (CC50) at 48 h in data set [2] was found to be 98.6 µM. For the same compound, in data set [3], the inhibition at 100 µM turned out to be 81.5%.

As to `O=C1O/C(=C\c2ccc(O)cc2)C(O)=C1c1ccc(O)cc1`, the inhibition result in data set [3] was “inactive”.

On to `COc1cc(/C=C2\OC(=O)C(c3ccc(O)cc3)=C2O)cc(O)c1O`, for which half-maximal inhibition in data set [1] (IC50) required 78.3 µM. In addition, the CC50 at 48 h in data set [2] was above 100 µM. Moreover, in data set [3], the inhibition at 100 µM turned out to be 69.8%.

For the compound `COC(OC)C1CCC(C(C)(C)O)OC1CC/C(C)=C/CC/C(C)=C/C[C@]1(O)C(=O)c2c(O)cc(C)c3c(O)c(C)c(O)c(c23)C1=O` (stereo partly drawn), the IC50 in data set [1] was determined as 2.4 µM. Further, the CC50 at 48 h in data set [2] was above 100 µM. Besides, in data set [3], the inhibition at 100 µM came out at 99.8%.

As for `COC(=O)c1cc(O)cc(OC)c1Oc1cc(C)cc(O)c1C(=O)O` [ASTERRIC ACID], the inhibition at 100 µM in data set [3] is 8.53%.

In turn, `COC(=O)[C@]1(Cc2ccc(O)cc2)OC(=O)C(OC)=C1c1ccc(O)cc1` returned an IC50 in data set [1] of 74.8 µM. The CC50 at 48 h in data set [2] is above 100 µM. In addition, in data set [3], 100 µM produced 68.7% inhibition.

With `COC(=O)[C@]1(Cc2ccc(O)cc2)OC(=O)C(O)=C1c1ccc(O)cc1`, half-maximal inhibition in data set [1] (IC50) required 84.5 µM. Besides, in data set [2], the cytotoxic concentration (CC50) at 48 h is above 100 µM. The same compound registered an inhibition at 100 µM in data set [3] of 60.8%.

Turning to `CC1=C(C)[C@H]2[C@H](Cc3ccccc3)NC(=O)[C@]23OC(=O)/C=C/[C@H](C)[C@H](O)[C@@H](C)C/C=C/[C@H]3[C@@H]1O`, the midpoint of inhibition in data set [1], the IC50, lay at 9.2 µM. Further, in data set [2], the CC50 at 48 h is above 100 µM. The inhibition at 100 µM in data set [3] worked out at 100%.

In the case of `CC1=C(C)[C@H]2[C@H](Cc3ccccc3)NC(=O)[C@]23OC(=O)C/C=C(/C)C(=O)[C@@H](C)C/C=C/[C@H]3[C@@H]1O`, the IC50 in data set [1] stood at 28.9 µM. Further, the CC50 at 48 h in data set [2] stood at 70.8 µM. In data set [3], this compound gave an inhibition at 100 µM of 79.5%.

In data set [1], `Cc1c(O)c(O)c(O)c(C=O)c1-c1cc2c(C=O)c(C)c(O)c(O)c2o1` displayed an IC50 of 20.2 µM. Moreover, in data set [2], the CC50 at 48 h was above 100 µM. In data set [3], this compound showed an inhibition at 100 µM of 94.7%.

Consider `O=C1Nc2ccc(Cl)cc2[C@@](C#CC2CC2)(C(F)(F)F)O1` [EFAVIRENZ], for which the IC50 in data set [1] was found to be 0.0004 µM.

For `Cc1c(O)c(O)c(O)c2c1COC2`, 49.3 µM corresponded to half-maximal inhibition in data set [1] (IC50). In data set [2], the CC50 at 48 h worked out at 91.4 µM. The compound further had an inhibition at 100 µM in data set [3] of 90.8%.
